Values after ≈ are worked out from the molar mass of the structure shown. Active and inactive are the calls of the source. The rule behind the calls is not given here.
Legend:
[1] = Kinetic solubility of the compound; assay type: physicochemical; settings: for solubility kinetic: read-out: Kinetic_solubility
Cytochrome P450 3A4 = Cytochrome P450 3A4 (Homo sapiens, UniProt P08684); assay: Time dependent inhibition of human CYP3A4 preincubated for 30 mins in presence of NADPH; assay type: ADME
Summary of the method: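 TDI IC50 is the inhibitor concentration giving 50% loss of CYP3A4 activity after a 30 min pre-incubation with NADPH. It is reported as clean where no IC50 could be measured.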

[2] = Cytotoxicity against human MCF7 neo/Her2 cells after 3 days by CellTiter-Glo assay; settings: MCF7, 72 h
PC-3 = assay: Cytotoxicity against human PC3 cells after 4 days by CellTiter-Glo assay; settings: PC-3, 96 h
[3] = Inhibition of mTORC2 in human NCI-PC3 cells assessed as inhibition of AKT phosphorylation
[4] = Antitumor activity against human MCF7-neo/Her2 xenografted in nude mouse at 37 mg/kg, qd measured after 14 days; assay type: functional; settings: 336 h, read-out: TGI
Mus musculus [5] = assay: Unbound clearance in mouse at 1 mg/kg, iv; assay type: ADME, organism-based; set-up: dose 1 mg/kg, route intravenous; settings: in vivo
Summary of the method: (§1)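 Mouse PK used iv dosing at 1 mg/kg as a 60% PEG solution and po dosing at 5 mg/kg as a suspension in MCT. Clearance, unbound clearance, Vss, t1/2 and oral bioavailability were derived from these doses.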

[6] = Plasma protein binding in mouse at 5 uM after 4 hrs by rapid equilibrium dialysis; assay type: ADME, cell-free; settings: read-out: PPB (converted)
[7] = Plasma protein binding in human at 5 uM after 4 hrs by rapid equilibrium dialysis; assay type: ADME, cell-free; settings: read-out: PPB (converted)
[8] = Plasma protein binding in rat at 5 uM after 4 hrs by rapid equilibrium dialysis; assay type: ADME, cell-free; settings: read-out: PPB (converted)
[9] = Half life in mouse at 1 mg/kg, iv; assay type: ADME, organism-based; set-up: dose 1 mg/kg, route intravenous; settings: in vivo; summary of the method: as §1
[10] = Oral bioavailability in mouse at 5 mg/kg; assay type: ADME, organism-based; settings: in vivo; summary of the method: as §1
[11] = Volume of distribution at steady state in mouse at 1 mg/kg, iv; assay type: ADME, organism-based; set-up: dose 1 mg/kg, route intravenous; settings: in vivo, read-out: Vdss; summary of the method: as §1
[12] = Clearance in mouse at 1 mg/kg, iv; assay type: ADME, organism-based; set-up: dose 1 mg/kg, route intravenous; settings: in vivo; summary of the method: as §1
[13] = Clearance in mouse liver microsomes; assay type: ADME, Microsome
[14] = Clearance in rat liver microsomes; assay type: ADME, Microsome
[15] = Clearance in human liver microsomes; assay type: ADME, Microsome
Plasma [16] = assay: Unbound plasma concentration in NCR nude mouse xenografted with human PC3 cells at 50 to 100 mg/kg, po measured at 6 to 10 hrs; assay type: ADME, organism-based, PC-3; set-up: route oral; settings: in vivo
Plasma [17] = assay: Plasma concentration in NCR nude mouse xenografted with human PC3 cells at 50 to 100 mg/kg, po measured at 6 to 10 hrs; assay type: ADME, organism-based, PC-3; set-up: route oral; settings: in vivo
Mus musculus [18] = species on record: Mus musculus; settings: NCR, NCI-PC3, 50 to 100 mg/kg
Mus musculus [19] = species on record: Mus musculus; settings: NCR, NCI-PC3, 50 to 100 mg/kg; remark: listed apart in the source
Canis familiaris = assay: Unbound blood clearance in iv dosed dog; assay type: ADME, organism-based, Canis lupus familiaris; settings: in vivo
[20] = Antitumor activity against human MCF7-neo/Her2 xenografted in nude mouse at 12.5 mg/kg, qd measured after 14 days; assay type: functional; settings: 336 h, read-out: TGI
[21] = target: T1, Phosphatidylinositol 4,5-bisphosphate 3-kinase catalytic subunit delta isoform (Homo sapiens) (UniProt O00329); assay: Inhibition of PI3Kdelta (unknown origin) at 1 uM
T1 sequence (whole entry): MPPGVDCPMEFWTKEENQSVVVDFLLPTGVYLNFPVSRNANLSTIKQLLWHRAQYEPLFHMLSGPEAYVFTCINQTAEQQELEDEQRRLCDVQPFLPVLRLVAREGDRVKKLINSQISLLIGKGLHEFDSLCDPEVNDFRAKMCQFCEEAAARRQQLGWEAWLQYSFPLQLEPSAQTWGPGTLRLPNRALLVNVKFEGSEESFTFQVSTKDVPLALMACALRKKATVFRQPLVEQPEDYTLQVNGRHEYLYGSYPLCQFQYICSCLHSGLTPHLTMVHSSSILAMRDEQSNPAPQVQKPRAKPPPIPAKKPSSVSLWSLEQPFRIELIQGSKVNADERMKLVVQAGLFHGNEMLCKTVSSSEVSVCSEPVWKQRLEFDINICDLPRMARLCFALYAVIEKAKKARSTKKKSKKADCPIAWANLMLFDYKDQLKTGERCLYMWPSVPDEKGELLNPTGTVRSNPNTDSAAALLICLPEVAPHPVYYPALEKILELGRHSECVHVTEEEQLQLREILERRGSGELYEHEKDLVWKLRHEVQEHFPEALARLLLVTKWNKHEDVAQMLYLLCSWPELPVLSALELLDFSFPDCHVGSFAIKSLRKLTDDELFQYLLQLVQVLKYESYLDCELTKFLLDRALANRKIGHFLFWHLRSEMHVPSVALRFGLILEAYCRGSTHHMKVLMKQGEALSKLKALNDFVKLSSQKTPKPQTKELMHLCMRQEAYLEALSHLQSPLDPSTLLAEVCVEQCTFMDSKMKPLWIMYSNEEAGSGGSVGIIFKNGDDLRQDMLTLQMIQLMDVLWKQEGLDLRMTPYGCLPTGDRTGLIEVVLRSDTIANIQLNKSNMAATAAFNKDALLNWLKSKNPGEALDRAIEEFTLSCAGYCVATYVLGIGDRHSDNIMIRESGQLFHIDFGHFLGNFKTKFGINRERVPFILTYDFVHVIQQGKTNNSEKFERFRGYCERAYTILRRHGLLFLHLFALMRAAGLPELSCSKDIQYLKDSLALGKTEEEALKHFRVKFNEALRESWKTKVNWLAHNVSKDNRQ

Mus musculus [22] = assay: Inhibition of mTORC2-mediated AKT phosphorylation in human PC3 cells xenografted in NCR mouse up to 5 mg/kg, po measured at 6 hrs; assay type: functional, organism-based; set-up: dose 5 mg/kg; settings: PC-3
Mus musculus [23] = assay: Inhibition of mTORC1-mediated S6RP phosphorylation in human PC3 cells xenografted in NCR mouse up to 5 mg/kg, po measured at 6 hrs; assay type: functional, organism-based; set-up: dose 5 mg/kg; settings: PC-3
[24] = Half life in iv dosed dog; assay type: ADME, organism-based, Canis lupus familiaris; settings: in vivo
[25] = Volume of distribution at steady state in iv dosed dog; assay type: ADME, organism-based, Canis lupus familiaris; settings: in vivo, read-out: Vdss
[26] = Blood clearance in iv dosed dog; assay type: ADME, organism-based, Canis lupus familiaris; settings: whole blood
mTORC1 = mTORC1 (Homo sapiens, UniProt P42345); assay: Inhibition of mTORC1 in human NCI-PC3 cells assessed as inhibition of p70S6K phosphorylation; assay type: cell-based
[27] = target: Serine/threonine-protein kinase mTOR (Homo sapiens, UniProt P42345); assay: Inhibition of human recombinant mTOR expressed in insect cells assessed as inhibition of phosphorylation of (GFP)-4-EBP1 protein after 30 mins by fluorescence resonance energy transfer assay

Chain of Cytochrome P450 3A4 (P08684 whole entry): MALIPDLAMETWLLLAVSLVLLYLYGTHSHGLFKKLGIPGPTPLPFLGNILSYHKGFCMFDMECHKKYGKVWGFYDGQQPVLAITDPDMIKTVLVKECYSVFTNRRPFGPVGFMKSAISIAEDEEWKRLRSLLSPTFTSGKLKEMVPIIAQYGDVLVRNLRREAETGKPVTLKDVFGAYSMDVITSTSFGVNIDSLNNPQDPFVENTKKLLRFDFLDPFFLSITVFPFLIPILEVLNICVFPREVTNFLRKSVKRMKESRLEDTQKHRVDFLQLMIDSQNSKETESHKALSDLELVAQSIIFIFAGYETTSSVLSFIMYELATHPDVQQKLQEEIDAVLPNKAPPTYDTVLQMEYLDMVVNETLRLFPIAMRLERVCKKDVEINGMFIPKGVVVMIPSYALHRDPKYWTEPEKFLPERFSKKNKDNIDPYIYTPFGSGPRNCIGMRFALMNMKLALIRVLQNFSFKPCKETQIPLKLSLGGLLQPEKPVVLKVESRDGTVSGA

| Compound | solubility kinetic [1] [µM] | IC50 (Cytochrome P450 3A4) [nM] | EC50 [2] [nM] | EC50 (PC-3) [nM] | IC50 [3] [nM] | CL free (Mus musculus [5]) [mL/min/kg] | fraction unbound at 4 h, 5 µM [6] | fraction unbound at 4 h, 5 µM [7] | fraction unbound at 4 h, 5 µM [8] | half-life [9] [h] | bioavailability [10] [%] | Vd [11] [L/kg] | clearance [12] [mL/min/kg] | CLhep predicted [13] [mL/min/kg] | CLhep predicted [14] [mL/min/kg] | CLhep predicted [15] [mL/min/kg] | Kinetic_solubility [1] | also measured |
| --- | --- | --- | --- | --- | --- | --- | --- | --- | --- | --- | --- | --- | --- | --- | --- | --- | --- | --- |
| CCNC(=O)Nc1ccc(-c2nc3c(c(N4CCOC[C@@H]4C)n2)CN(C2COC2)CC3)cc1 | 40 (≈ 18.1 µg/mL) | 2500 | 1200 | 797 |  |  |  |  |  |  |  |  |  |  |  |  |  |  |
| CCNC(=O)Nc1ccc(-c2nc3c(c(N4CCOC[C@@H]4C)n2)[C@@H]2CC[C@H](C3)N2C2COC2)cc1 | > 75 |  | 971 | 579 | 45 |  |  |  |  |  |  |  |  |  |  |  |  |  |
| CCNC(=O)Nc1ccc(-c2nc3c(c(N4CCOC[C@@H]4C)n2)[C@H]2CC[C@@H](C3)N2C(C)=O)cc1 | > 75 | 7300 | 460 | 180 | 30 |  |  |  |  |  |  |  |  |  |  |  |  |  |
| CCNC(=O)Nc1ccc(-c2nc3c(c(N4CCOC[C@@H]4C)n2)CCN(C2COC2)C3)cc1 [RG-7603] |  |  |  |  |  | 100 |  |  |  |  |  |  |  |  |  |  |  | inhibition in vivo at 37 mg/kg [4]: 60%; IC50 [2]: 567 nM; IC50 (PC-3): 270 nM |
| CCNC(=O)Nc1ccc(-c2nc3c(c(N4CCOC[C@@H]4C)n2)C[C@@H]2CC[C@H]3N2C(C)=O)cc1 |  |  | 61 | 16 | 2 | 200 | 0.02 | 0.16 | 0.16 | 1.2 | 40 | 0.54 | 4.62 | 42 | 24 | 15 | soluble |  |
| CCNC(=O)Nc1ccc(-c2nc3c(c(N4CCOC[C@@H]4C)n2)[C@H]2CC[C@@H](C3)N2C)cc1 | > 75 |  | 97 | 103 | 3.9 | 207 | 0.32 | 0.62 | 0.73 | 0.8 | 114 | 4.5 | 67 | 42 | 18 | 12 |  | Cp(f) (Plasma [16]): > 320 nM; concentration (Plasma [17]): > 1000 nM; inhibition (Mus musculus [18]): Active; inhibition (Mus musculus [19]): Active |
| CCNC(=O)Nc1ccc(-c2nc3c(c(N4CCOC[C@@H]4C)n2)[C@H]2CC[C@@H](C3)N2S(C)(=O)=O)cc1 | > 75 | 5000 | 806 | 260 | 18 |  |  |  |  |  |  |  |  |  |  |  |  |  |
| CCNC(=O)Nc1ccc(-c2nc3c(c(N4CCOC[C@@H]4C)n2)C[C@@H]2CC[C@H]3N2C2COC2)cc1 |  | > 10000 | 75 | 29 | 3.4 | 38 | 0.13 | 0.15 | 0.24 | 2 | 82 | 0.53 | 4.8 | 51 | 27 | 14 | soluble | CL free (Canis familiaris): 44 mL/min/kg; inhibition in vivo at 12.5 mg/kg [20]: 57%; inhibition [21]: 51%; inhibition (Mus musculus [22]): Active; inhibition (Mus musculus [23]): Active; half-life [24]: 3.1 h; Vd [25]: 3 L/kg; clearance [26]: 6 mL/min/kg; IC50 (mTORC1): 2.7 nM; Ki [27]: 1.5 nM |
| CCNC(=O)Nc1ccc(-c2nc3c(c(N4CCOC[C@@H]4C)n2)C[C@@H]2CC[C@H]3N2C(C)(C)C(=O)NC)cc1 |  |  | 17 | 13 | 0.6 |  |  |  |  |  |  |  |  |  |  |  | soluble |  |
| CCNC(=O)Nc1ccc(-c2nc3c(c(N4CCOC[C@@H]4C)n2)C[C@H]2CC[C@@H]3N2C)cc1 |  |  | 489 | 123 | 16 |  |  |  |  |  |  |  |  |  |  |  | soluble |  |
| CCNC(=O)Nc1ccc(-c2nc3c(c(N4CCOC[C@@H]4C)n2)[C@@H]2CC[C@H](C3)N2C)cc1 | > 75 |  | 158 | 152 | 6.7 | 53 | 0.54 | 0.81 | 0.8 | 1.07 | 82 | 2.6 | 34 | 58 | 28 | 15 |  |  |
| CCNC(=O)Nc1ccc(-c2nc3c(c(N4CCOC[C@@H]4C)n2)C[C@@H]2CC[C@H]3N2C)cc1 |  |  | 84 | 37 | 2.1 | 165 | 0.14 |  | 0.32 | 1.3 | 133 | 1.5 | 24 | 50 | 22 | 14 | soluble |  |
| CCNC(=O)Nc1ccc(-c2nc3c(c(N4CCOC[C@@H]4C)n2)[C@H]2CC[C@@H](C3)N2C2COC2)cc1 | > 75 | > 10000 | 268 | 180 | 29 |  |  |  |  |  |  |  |  |  |  |  |  |  |
| CCNC(=O)Nc1ccc(-c2nc3c(c(N4CCOC[C@@H]4C)n2)C[C@@H]2CC[C@H]3N2C(=O)COC)cc1 |  |  | 36 | 47 | 2.2 | 134 | 0.07 | 0.27 | 0.21 | 0.82 | 47 | 0.66 | 9.38 | 69 | 31 | 17 | soluble |  |
| CCNC(=O)Nc1ccc(-c2nc3c(c(N4CCOC[C@@H]4C)n2)C[C@@H]2CC[C@H]3N2S(C)(=O)=O)cc1 |  | 5000 | 47 | 25 | 1.6 | 342 | 0.05 | 0.14 | 0.1 | 1.02 | 53 | 1.59 | 17.8 | 49 | 26 | 11 | soluble |  |
| CCNC(=O)Nc1ccc(-c2nc3c(c(N4CCOC[C@@H]4C)n2)[C@H]2CC[C@@H](C3)N2CC)cc1 | > 75 |  | 184 | 145 | 3.2 |  |  |  |  |  |  |  |  |  |  |  |  |  |

— ChEMBL document CHEMBL2331485, “Pyrimidoaminotropanes as potent, selective, and efficacious small molecule kinase inhibitors of the mammalian target of rapamycin (mTOR)” (J Med Chem, 2013)
